The values below come from PubChem BioAssay AID573 (SRMLSC, 2007).

Screen size: about 65,000 compounds; about 1,400 (2.2%) were called active. The sample as a whole holds a higher share of actives than the screen did. Unmarked numbers belong to inactive results.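 How the source made its calls: active means growth inhibition at or above a cutoff equal to the mean over every tested compound plus 3 SD (cut at about 60% in these data); inactive means the rest.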

The assay can be described thus: E. coli ΔtolC antibacterial growth inhibition – strain BW25113 ΔtolC::kan, 384-well, primary screen (AID 573).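 Further: growth measured after 20 h incubation at 37 °C.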 The following applies: E. coli BW25113 tolC mutant growth, OD615; active compounds read high; screened at 10 µM (by protocol). In a few lines: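 Test system – E. coli BW25113 ΔtolC::kan, tolC deletion mutant strain · Detection – OD at 615 nm · Buffer or medium – LB with kanamycin 50 µg/mL · Times – 20 h compound exposure of bacteria at 37 °C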
For the compound `COc1ccc(Cc2nnc(NS(=O)(=O)Cc3ccccc3)s2)cc1`, the growth inhibition is 5.52%.
Then `COc1ccc(N2C(=O)CC(N3CCC(C(N)=O)CC3)C2=O)cc1` (stereo not drawn), with -10.9%; and `COc1cc(C2C(C(=O)c3ccc(C)o3)=C(O)C(=O)N2CCc2ccccc2)ccc1O` (stereo not drawn), with 5.33%; and `O=C1NC(Nc2nc3ccccc3s2)(C(F)(F)F)C(=O)N1C1CCCCC1` (stereo not drawn), with 100% (active).
Then `CCOc1ccc(C(C)C)cc1S(=O)(=O)n1nc(C)cc1C`, with 24.3%; and `C=CCn1c(N)c(S(=O)(=O)c2cccs2)c2nc3ccccc3nc21`, with 26.6%.
Under `Cc1ccccc1OCC(=O)Nc1ccc(N2CCN(C(=O)C(C)C)CC2)c(Cl)c1` stands 42.8%; under `FC(F)(F)COc1nc(N2CCCCC2)nc(N2CCNCC2)n1`, 10.5%; under `Cc1ccc(F)cc1NC(=O)c1cccc(N(C)C)c1`, -26.6%.
In the case of `Fc1ccccc1C(c1nnnn1Cc1ccc2c(c1)OCO2)N1CCN(Cc2ccccc2)CC1` (stereo not drawn), the growth inhibition is 20.4%.
Then `COC(=O)CNS(=O)(=O)c1ccc(Cc2ccc(S(=O)(=O)NCC(=O)OC)cc2)cc1`, with 69.7% (active); and `O=C(Nc1cccc(F)c1)c1ccc(S(=O)(=O)N2CCCC2)cc1`, with 8.01%; and `O=C(Nc1ccccc1)N(Cc1cccnc1)Cc1ccco1`, with -11.4%.
Then `CCOC(=O)c1sc(NC(=S)n2cc(C)cn2)c(C(=O)OCC)c1C`, with 23.8%; and `O=C(CSc1nnc(-c2ccco2)n1CC1CCCO1)c1ccccc1` (stereo not drawn), with -11.9%; and `O=C(Cn1nnc(-c2ccc3c(c2)OCO3)n1)NCc1ccco1`, with 7.12%.
Under `CCOc1cc(C)c(Cl)cc1S(=O)(=O)n1nnc2ccccc21` stands 63.4% (active).
Take `CC(C)COC(=O)C1C2C=CC3(CN(C(C)c4ccc(Br)cc4)C(=O)C13)O2` (stereo not drawn): the growth inhibition was -3.74%.
Under `Cc1nonc1NC(=O)c1ccccc1Br` stands -1.19%; under `CCOC(=O)c1c(NC(=O)CSc2nnc(CN3CCOCC3)n2C)sc2c1CCCC2`, 5.6%; under `COc1ncnc2sc3c(c12)CCCC3`, 2.48%.
Then `CCCOc1ccc2c3c(c(=O)oc2c1OCCC)CCC3`, with 73% (active); and `O=C(CCCN1C(=O)CSc2ncccc21)N1CCN(c2cccc(C(F)(F)F)c2)CC1`, with 17.9%; and `CC(C)Cc1cc(C(=O)NCCc2ccccc2)no1`, with 9.12%.
Then `O=C1CSC(c2cccc(F)c2)N1c1ccccc1F` (stereo not drawn), with 9.21%.
`O=C(CSc1nc2ccccc2o1)N1CCN(c2ccccc2)CC1`: the growth inhibition is 5.08%.
Then `CCOc1ccc2nc(N3CCCN(C(=O)Nc4ccccc4C)CC3)c(C#N)cc2c1`, with 62.3% (active); and `Cc1nc(SC(C)C)[nH]c(=O)c1Cc1ccccc1`, with 0%.
Under `O=C(CN1CCN(c2nc(-c3ccccc3)cs2)CC1)NCc1ccc2c(c1)OCO2` stands 50%.
Then `O=C(NCCCNCc1ccccc1)c1ccc(/C=N/O)nc1`, with -12.5%; and `CCOC(=O)C1CCN(C(=O)C2CCN(S(=O)(=O)N3CCCC3)CC2)CC1`, with -4.22%; and `CC(C)OCCCNc1ncnc2c1[nH]c1ccc(F)cc12`, with 96.2% (active).
`O=c1oc2c(CN3CCCCC3)c(O)ccc2c2c1CCCCC2`: the growth inhibition was 2.35%.
Under `COc1ccc(Nc2cc(C)nc(-n3nc(C)cc3C)n2)cc1` stands 17.6%; under `CCOc1ccccc1Oc1cn[nH]c1-c1ccc(OC)cc1O`, 98.2% (active).
Under `COc1cc(-c2noc(C3CCCN(S(=O)(=O)c4cccc(Cl)c4)C3)n2)cc(OC)c1OC` (stereo not drawn) stands 35.2%; under `COc1ccc(-c2cc(C(F)(F)F)nc(SCCC(=O)NCc3ccco3)n2)cc1`, -9.96%.
Turning to `O/N=C1\CC2(Cc3nonc31)OCCO2`, the growth inhibition is -23.4%.
Take `Cc1cc(C)c(C#N)c(SCS(=O)c2ccc(C(C)(C)C)cc2)n1` (stereo not drawn): the growth inhibition was 70.6% (active).
Under `O=C(NCc1ccco1)c1sc2cccc(F)c2c1Cl` stands -1.49%.
Then `Cc1cc2nc(-c3ccc(NC(=O)c4cccnc4)cc3)oc2cc1C`, with 10.2%; and `CCOC(=O)c1c(-n2cnnn2)sc(C)c1C`, with 1.46%; and `CCCCCn1c(SCCC(C)C)nc2c1c(=O)[nH]c(=O)n2C`, with 64.3% (active).
Then `c1nnc2c3c4c(sc3ncn12)CCC4`, with -4.55%; and `Cc1cc(NS(=O)(=O)c2ccccc2)no1`, with -26.8%.
`Cc1ccc(Cn2c(C)nc3c(c2=O)c2nc4ccccc4nc2n3Cc2ccco2)cc1`: the growth inhibition was 29.2%.
Then `CC1(c2ccccc2Cl)NC(=O)N(CC(=O)NC(=O)NCc2ccco2)C1=O` (stereo not drawn), with -3.76%.
Under `c1ccc(CSc2nnc(-c3ccco3)c(-c3ccco3)n2)cc1` stands 72.5% (active); under `CC(C)c1nc(N2CCOCC2)c(C#N)c2c1COC(C)(C)C2`, 8.03%.
Then `COC(=O)NC1(C(F)(F)F)NC(=O)N(C2CCCCC2)C1=O` (stereo not drawn), with -5.17%; and `O=C(Nc1ccc(Cl)cn1)c1cnn2cccnc12`, with -3.45%; and `N#Cc1nc(Cc2cccc3ccccc23)oc1NCc1ccc2c(c1)OCO2`, with 57.4%.
Regarding `CCOc1ccc2nc(NCCNS(=O)(=O)c3ccccc3)c(C#N)cc2c1`, the growth inhibition was -0.48%.
Under `CCCc1cc(=O)n2[nH]c(SCc3ccccc3)nc2n1` stands 11.2%.
Under `CCOC(=O)C1C(=O)C=C(c2ccc(OC)cc2)CC1c1ccco1` (stereo not drawn) stands 85.4% (active).
Under `CC1=CC(C)(C)N(C(=O)CSc2nccn2C)c2cc(C)ccc21` stands 5.87%.
For `COc1ccccc1NC(=O)c1ccc(C)s1`, the growth inhibition was 14.1%.
Under `O=C(COC(=O)c1ccc(Oc2ccccc2)cc1)Nc1nnc(-c2ccccc2)o1` stands 100% (active).
Take `CC1CCCC(C)N1C(=O)CN1CCN(c2nc(-c3ccc(F)cc3)cs2)CC1` (stereo not drawn): the growth inhibition was 100% (active).
As to `c1ccc2[nH]c(NCCN3CCOCC3)nc2c1`, the growth inhibition is -17.2%.
On to `CCOc1ccccc1NC(=O)CCN1CCN(S(=O)(=O)c2ccc(OC)cc2)CC1`, for which the growth inhibition was -7.02%.
Then `O=C1CCCN1CCCNc1ncnc2c1[nH]c1ccccc12`, with -26.6%; and `COc1ccc(-n2c(SCC(=O)OC(C)C)nnc2-c2ccccn2)cc1`, with 4.58%.
Then `O=C(NCc1ccco1)c1cc2sccc2n1Cc1ccc(F)cc1`, with 56.9%; and `COC(=O)c1cc(C(=O)CSc2nc(C)cc(C)n2)ccc1O`, with 68% (active); and `N#CCCN(CCC#N)c1nnc(-c2ccccc2)s1`, with 16.1%.
Then `N#Cc1c(N)n(CCOC(=O)c2ccc(Cl)cc2)c2nc3ccccc3nc12`, with 5%; and `Cc1noc(C)c1S(=O)(=O)N(CC(=O)NCc1ccc(Cl)cc1)c1ccc2c(c1)OCO2`, with -5.56%.
With `CS(=O)(=O)N(CC(=O)N1CCN(c2cccc(Cl)c2)CC1)c1ccccc1`, the growth inhibition is 1.41%.
In the case of `CCOC(=O)N1CCN(C(=O)c2cn(C)c3ccc(S(=O)(=O)N4CCCC4)cc3c2=O)CC1`, the growth inhibition is -22.7%.
Then `CCCn1c(=O)c2[nH]c(C3CCCC3)nc2n(CCC)c1=O`, with 5.97%.
As to `CCOC(=O)C1CCN(c2ncnc3c2oc2ccc(Br)cc23)CC1`, the growth inhibition was 100% (active).
Then `COc1ccccc1N1CCN(C(=O)c2cc(-c3ccc(Cl)c(Cl)c3)on2)CC1`, with -3.17%.
Under `COc1ccc(CCNS(=O)(=O)c2ccc(F)cc2)cc1OC` stands -5.35%.
Under `CCOCCc1c(O)nc(SCC(=O)NCc2ccco2)[nH]c1=O` stands -0.82%; under `Cc1oc(C)c(C(=O)NCCCC(=O)O)c1C(=O)NCCCC(=O)O`, -20.2%; under `CCOC(=O)Cn1c(CN(Cc2ccccc2)Cc2ccccc2)nc2c1c(=O)[nH]c(=O)n2C`, 13%.
As to `Fc1ccc(Cn2nnnc2C(c2cccs2)N2CCCCCC2)cc1` (stereo not drawn), the growth inhibition is 85.7% (active).
Consider `O=C(CSc1nnc(-c2ccccc2)o1)N1CCOCC1`, for which the growth inhibition was -8.06%.
Under `COc1ccc(CCN2C(=O)c3[nH]nc(-c4ccccc4O)c3C2c2ccc(C)cc2)cc1OC` (stereo not drawn) stands 64.4% (active); under `CCCCN(C)C(=O)C1CCN(Cc2ccccn2)CC1`, -9.54%.
Then `C=CCn1cnc2scc(-c3ccccc3)c2c1=O`, with 6.35%; and `C=CCNC(=O)CCCOc1cccc(C)c1`, with -3.22%.
Under `COc1cccc(Nc2nnc(SCC(=O)N3CC(C)OC(C)C3)s2)c1` (stereo not drawn) stands 8.6%; under `CCOC(=O)N1CCN(S(=O)(=O)c2ccc(C(=O)Nc3ccc(F)cc3F)cc2)CC1`, -4.51%.
`Cc1cccc(NC(=O)CSC(N)=O)c1C`: the growth inhibition is -15.7%.
Under `CCS(=O)(=O)n1nc(-c2ccc(OC)cc2)nc1SC` stands 2.8%.
Then `CCOC(=O)c1c(CN2CCOCC2)n(-c2ccccc2)c2ccc(O)cc12`, with 65.2% (active).
Under `Oc1c(C(c2ccccn2)N2CCOCC2)ccc2cccnc12` (stereo not drawn) stands 29.8%; under `COCCn1c(C)cc(C(=O)CSc2ncnc3sc4c(c23)CCC4)c1C`, 0.17%.
In the case of `N#CCCN1CCN(S(=O)(=O)c2ccc(S(=O)(=O)NC3CCCCC3)cc2)CC1`, the growth inhibition was -0.61%.
Then `COC(=O)c1ccc(/C=N\n2c(C)nnc2C)cc1`, with -9.6%; and `CCCCc1nc2c(=O)[nH]c3ccccc3c2o1`, with -2.92%.
